The target in the assay is Protein farnesyltransferase subunit beta/geranylgeranyltransferase type-1 subunit alpha (Mus musculus, UniProt Q61239+Q8K2I1). The assay can be described thus: Anchorage-independent growth of transformed NIH3T3 cells in soft agar. The gist of the method: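 Transformed NIH-3T3 cells grown in soft agar; colonies photographed by video camera and counted; IC50 calculated from colony counts.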

Several values for one entry are separate records, joined by “and”; a condition that tells them apart may be missing. Identical values can stand only once.

By IC50 is commonly meant the concentration needed to halve the response being measured. Turning to `O=C(NCCCn1ccnc1)C1CN(C2c3ccc(Cl)cc3CCc3cc(Br)cnc32)CCN1C(=O)NC1CCCCC1` (stereo unspecified) [4-(3-bromo-8-chloro-6,11-dihydro-5H-benzo[5,6]cyclohepta[1,2-b]pyridin-11-yl)-piperazine-1,2-dicarboxylicacid 1-cyclohexylamide 2-[(3-imidazol-1-yl-propyl)-amide]], the IC50 was 5 nM and 5.2 nM.

These data come from BindingDB's records for doi:10.1016/j.bmcl.2005.10.070 (Pharmacopeia, 2005).
